Results published in ChEMBL document CHEMBL1122497, “A polymeric drug for treatment of inflammatory bowel disease” (1983).
Several values for one entry are separate records, joined by “and”; a condition that tells them apart may be missing. Identical values can stand only once.

Experiments:
[1] = species on record: Cavia porcellus; experiment: Tested for weight loss in guinea pig at 60 umol concentration of compound; type: functional
In short: (§1)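 Male Hartley guinea pigs (242-265 g), groups of 20, were gavaged twice daily with agent solutions or suspensions for 3 days. Then 5 wt % sterile degraded carrageenan was given as the sole drinking fluid, with dosing continued. Diarrhea was checked twice daily, body weight every 3 days, and necropsy done after 24 days of carrageenan.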

[2] = species on record: Cavia porcellus; experiment: Tested for cecal ulceration with mortality at 60 umol concentration of compound; type: functional
In short: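 Male Hartley guinea pigs (242-265 g, groups of 20) gavaged twice daily with 60 µmol doses as solution or suspension for 3 days. They were then given 5 wt % sterile degraded carrageenan as sole drinking fluid while dosing continued. Diarrhoea was checked twice daily and weight every 3 days. The study ended after 24 days of carrageenan, with necropsy and blind histology scored against untreated controls (Student's t test).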

[3] = species on record: Cavia porcellus; experiment: Tested for mean score after quantitative histological evaluation result in guinea pig; type: functional; design: scale not given here
In short: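 Carrageenan colitis in male Hartley guinea pigs: 3 days of twice-daily gavage, then 5 wt % degraded carrageenan drinking water for 24 days with dosing continued. All animals, including early deaths, were scored histologically, reviewed blind by two evaluators. Total points per group were averaged and compared with untreated controls by Student's t test.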

[4] = species on record: Cavia porcellus; experiment: Tested for cecal ulceration in necropsy at 60 umol concentration of compound; type: functional; in short: as §1
[5] = species on record: Cavia porcellus; experiment: Tested for cecal ulceration in diarrhea at 60 umol concentration of compound; type: functional; in short: as §1
[6] = tested on: Rattus norvegicus; experiment: (§2) Tested for peak serum concentration in feces after oral administered dose in rat 6; type: functional
In short: (§3)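 Nonfasted female Sim:(SD)fBr rats (200-300 g), acclimated 72 h to metabolism cages, got one oral dose as aqueous solution or suspension. Blood, urine and feces were collected to 96 h. Samples were hydrolysed with β-glucuronidase (pH 6.9, 37 °C, 18 h), acetylated, extracted with 4-methyl-2-pentanone and back-extracted into pH 6.0 buffer. Total 5-ASA plus metabolites were read fluorimetrically (ex 295, em 460 nm) against N-Ac-ASA standards.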

[7] = tested on: Rattus norvegicus; experiment: Tested for peak serum concentration in urine after oral administered dose in rat 6; type: functional
In short: (§4)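 Nonfasted female Sim:(SD)fBr rats (200-300 g), acclimated 72 h in metabolism cages, got a single oral dose (20 mg polymer or 16 mg SASP) as aqueous solution or suspension. Blood, urine and feces were collected to 96 h. Samples were β-glucuronidase-treated (37 °C, 18 h), acetylated, extracted and read fluorimetrically (ex 295, em 460 nm) against N-Ac-ASA standards.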

[8] = tested on: Rattus norvegicus; experiment: Tested for peak serum concentration in feces after oral administered dose in rat 4; type: functional; in short: as §4
[9] = tested on: Rattus norvegicus; experiment: Tested for peak serum concentration in feces after oral administered dose in rat 5; type: functional; in short: as §3
[10] = tested on: Rattus norvegicus; experiment: Tested for total administered dose in rat 4; type: functional; in short: as §3
[11] = tested on: Rattus norvegicus; experiment: Tested for peak serum concentration in urine after mean oral administered dose in rat; type: functional; in short: as §4
[12] = tested on: Rattus norvegicus; experiment: as §2; type: functional; in short: as §4; remark: listed apart in the source
[13] = tested on: Rattus norvegicus; experiment: Tested for peak serum concentration in urine after oral administered dose in rat 5; type: functional; in short: as §4
[14] = tested on: Rattus norvegicus; experiment: Tested for peak serum concentration in feces after mean oral administered dose in rat; type: functional; in short: as §4
[15] = tested on: Rattus norvegicus; experiment: Tested for peak serum concentration in urine after oral administered dose in rat 4; type: functional; in short: as §4
[16] = tested on: Rattus norvegicus; experiment: Tested for total administered dose in rat 5; type: functional; in short: as §4
[17] = tested on: Rattus norvegicus; experiment: Tested for peak serum concentration in urine after oral administered dose in rat 2; type: functional; in short: as §4
[18] = tested on: Rattus norvegicus; experiment: Tested for total administered dose in rat 2; type: functional; in short: as §4
[19] = tested on: Rattus norvegicus; experiment: Tested for total administered dose in rat 1; type: functional; in short: as §4
[20] = tested on: Rattus norvegicus; experiment: (§5) Tested for peak serum concentration in feces after oral administered dose in rat 3; type: functional; in short: as §4
[21] = tested on: Rattus norvegicus; experiment: Tested for peak serum concentration in feces after oral administered dose in rat 1; type: functional; in short: as §4
[22] = tested on: Rattus norvegicus; experiment: Tested for peak serum concentration in urine after oral administered dose in rat 3; type: functional; in short: as §4
[23] = tested on: Rattus norvegicus; experiment: as §5; type: functional; in short: as §4; remark: listed apart in the source
[24] = tested on: Rattus norvegicus; experiment: Tested for peak serum concentration in urine after oral administered dose in rat 1; type: functional; in short: as §4
[25] = tested on: Rattus norvegicus; experiment: Tested for peak serum concentration in feces after oral administered dose in rat 2; type: functional; in short: as §4
[26] = species on record: Rattus norvegicus; experiment: Tested for peak serum concentration in rat 4; type: functional, organism-based; in short: as §4
[27] = species on record: Rattus norvegicus; experiment: Tested for peak serum concentration in rat 5; type: functional, organism-based; in short: as §4
[28] = species on record: Rattus norvegicus; experiment: Tested for peak serum concentration in rat 6; type: functional, organism-based; in short: as §4
[29] = species on record: Rattus norvegicus; experiment: Tested for peak serum concentration in rat; type: functional, organism-based; in short: as §4

Structure (SMILES)	Weight loss [1] [g]	Incidence [2] [%]	Mean score [3]	Incidence [4] [%]	Incidence [5] [%]	Dose [11] [%]	Percent of oral dose recovered in feces [14]	also measured
Nc1ccc(S(=O)(=O)Nc2ccccn2)cc1 [SULFAPYRIDINE]	17	15	3.11	90	80	–	–	–
Nc1ccc(O)c(C(=O)O)c1 [MESALAMINE]	12	28	2.4	83	83	–	–	–
O=C(O)c1cc(/N=N/c2ccc(S(=O)(=O)Nc3ccccn3)cc2)ccc1O [SULFASALAZINE]	44	40	2.68	90	100	3.7	11% and 14.7%	Dose [6]: 11.4%; Dose [7]: 5%; Dose [8]: 7.7%; Dose [9]: 14%; Dose [10]: 10.7%; Dose [12]: 16.4%; Dose [13]: 3.2%; Dose [15]: 3%; Dose [16]: 17.2%
O=C([O-])c1cc(/N=N/c2ccc(S(=O)(=O)Nc3ccccn3)cc2)ccc1O.[Na+] [POLYMER OF SULFASALAZINE]	37	25	2.16	85	85	8	12.3% and 20.2%	Dose [17]: 9.5%; Dose [18]: 18.9%; Dose [19]: 12%; Dose [20]: 29.7%; Dose [21]: 5.3%; Dose [22]: 7.7%; Dose [23]: 22%; Dose [24]: 6.7%; Dose [25]: 9.4%
O=C(O)c1cc(/N=N/c2ccc(S(=O)(=O)Nc3ccccn3)cc2)ccc1O	–	–	–	–	–	–	–	Concentration [26]: 7.9 nM ml-1; Concentration [27]: 4 nM ml-1; Concentration [28]: 4.8 nM ml-1; Concentration [29]: 2.5 nM ml-1 and 5.6 nM ml-1
